Test results as given in publication PMC7429258 (Molecular pharmaceutics, 2020).
“Also recorded” adds a separate entry of the source.

Key:
[1] = test system: untransfected HEK293 cells; assay: fura-2 assay of [Ca2+]i in untransfected HEK293 cells; format: cell-based, human; conditions: DG2 0.1–10 μM; ADP 20 μM positive control
Outline: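 Trypsinized HEK293 cells plated on rat tail collagen-coated 96-well plates and loaded with fura-2 AM. Read in kinetic mode on a fluorescence plate reader. Test solutions added by automated pipetting at 100 s. Data sampled at 6 s intervals over 300 s. Read-out: percent change in 340/380 ratio after baseline subtraction. Each experiment repeated at least three times.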

CCK2i4svR = target: T1, CCK2i4svR (Homo sapiens, UniProt P32239); format: binding; conditions: read-out: IC50, displacement of [125I][I-Tyr12,Leu15]gastrin; HEK293-CCK2i4svR cell membranes, 60 min at 22 °C, mean ± SD, n = 3
T1 sequence (P32239 1-516 isoform P32239-2): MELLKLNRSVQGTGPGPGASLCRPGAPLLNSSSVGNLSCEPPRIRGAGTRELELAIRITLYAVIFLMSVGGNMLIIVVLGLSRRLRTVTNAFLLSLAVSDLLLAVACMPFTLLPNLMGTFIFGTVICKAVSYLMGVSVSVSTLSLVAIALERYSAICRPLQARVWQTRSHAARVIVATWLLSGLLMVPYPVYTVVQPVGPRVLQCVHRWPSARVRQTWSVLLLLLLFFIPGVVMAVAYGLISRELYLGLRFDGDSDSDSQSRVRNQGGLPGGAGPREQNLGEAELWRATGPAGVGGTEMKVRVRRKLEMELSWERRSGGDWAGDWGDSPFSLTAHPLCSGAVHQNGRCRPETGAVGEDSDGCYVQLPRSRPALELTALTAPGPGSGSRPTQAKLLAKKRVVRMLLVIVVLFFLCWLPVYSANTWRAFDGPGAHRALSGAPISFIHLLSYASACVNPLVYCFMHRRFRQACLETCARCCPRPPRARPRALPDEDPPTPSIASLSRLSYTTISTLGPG
Outline: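 Parent nonpeptidic antagonist served as reference. Stopped with ice-cold 10 mM HEPES pH 7.4/150 mM NaCl, then rapid GF/B glass-fibre filtration and gamma counting. IC50 by one-site nonlinear regression; mean ± SD, three experiments in triplicate.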

Nc1ncnc2c1ncn2[C@@H]1O[C@H](COP(=O)(O)OP(=O)(O)O)[C@@H](O)[C@H]1O [ADP]
agonist action on [Ca2+]i in untransfected HEK293 cells [1]: did respond; also recorded: does exert an agonist action

CC(C)(C)C(=O)CN1C(=O)[C@H](NC(=O)Nc2cccc(C(=O)O)c2)CN(C2CCCCC2)c2ccccc21 [Z-360, 3-[[[[(3R)-5-cyclohexyl-1-(3,3-dimethyl-2-ox-obutyl)-2,3,4,5-tetrahydro-2-oxo-1H-1,5-benzodiazepin-3-yl]-amino]carbonyl]amino]benzoic acid]
IC50 (CCK2i4svR): 1.57 ± 0.14 nM
